Screening results (PubChem)
Most compounds without a hit are left out; they make up all but 3.7% or so of the library.
PGE2 EP2 inh: blocks the human prostaglandin E2 receptor EP2; C6 glioma cells expressing human EP2, cAMP TR-FRET; cells stimulated with saturating PGE2; inhibition, % at 25 µM; 260,000 compounds, 0.52% hits; P43116;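 active = percent inhibition above 40 after rounding to a whole number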;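 note: rat C6 glioma host cells with rolipram phosphodiesterase inhibitor present; the protocol text gives 20 µM as final concentration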
Target sequence (P43116 whole entry, looked up): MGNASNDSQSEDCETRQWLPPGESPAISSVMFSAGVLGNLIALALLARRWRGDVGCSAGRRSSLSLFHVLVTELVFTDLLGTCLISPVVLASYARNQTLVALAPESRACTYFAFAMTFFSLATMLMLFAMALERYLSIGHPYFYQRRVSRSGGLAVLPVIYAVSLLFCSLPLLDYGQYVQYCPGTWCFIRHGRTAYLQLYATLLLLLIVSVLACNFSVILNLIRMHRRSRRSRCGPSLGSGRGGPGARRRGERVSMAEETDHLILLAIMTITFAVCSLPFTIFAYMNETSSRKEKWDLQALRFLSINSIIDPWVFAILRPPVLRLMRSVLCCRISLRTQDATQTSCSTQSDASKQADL
CHO parental Ca: signal in parental CHO cells, OX1R antagonist counter-screen. AID 463079. parental CHO-K1, ATP-induced calcium, Fluo-8 fluorescence. inhibition, % at 5.6 µM. 330,000 compounds, 0.63% hits;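 active = inhibition above that plate's mean sample inhibition plus 3 SD, cut at about 26% in these data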
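Test system: untransfected parental CHO cell line; also added: ATP stimulus; dosing: 5.6 µM, single dose; signal: calcium-sensitive Fluo-8 fluorescence; measure: percent inhibition of ATP-evoked calcium rise, normalized to controls; benchmarks: low control ATP plus DMSO, high control DMSO only; replication: one well per compound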
OX1R antag-1: OX1R (human) antagonism. O43613. OX1R-expressing cells, FRET antagonist read-out. inhibition, % at 6.6 µM. 330,000 compounds, 1.8% hits. AID 485270; in the data active = inhibition mostly above about 38%, no sharp cut-off; inactive = mostly below about 40%
OX1R antag-2: blocks the human orexin 1 receptor. 330,000 compounds, 0.43% hits. inhibition, % at 5 µM. AID 434989. CHO/OX1R cells, Fluo-8 calcium fluorescence, orexin A;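 active = inhibition above its plate's threshold, mean inhibition of all tested compounds on the plate plus 3 SD, cut at about 37% in these data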
GPR7 antag: antagonists of human GPR7 (neuropeptides B/W receptor 1); GPR7-expressing cells, fluorescence antagonist assay; inhibition, % at 4.4 µM; 290,000 compounds, 1.1% hits; AID 1861; in the data active = inhibition above about 16%, passing the limit was not always enough;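 note: cells stimulated with the agonist NPW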
Target sequence (P48145 whole entry, looked up): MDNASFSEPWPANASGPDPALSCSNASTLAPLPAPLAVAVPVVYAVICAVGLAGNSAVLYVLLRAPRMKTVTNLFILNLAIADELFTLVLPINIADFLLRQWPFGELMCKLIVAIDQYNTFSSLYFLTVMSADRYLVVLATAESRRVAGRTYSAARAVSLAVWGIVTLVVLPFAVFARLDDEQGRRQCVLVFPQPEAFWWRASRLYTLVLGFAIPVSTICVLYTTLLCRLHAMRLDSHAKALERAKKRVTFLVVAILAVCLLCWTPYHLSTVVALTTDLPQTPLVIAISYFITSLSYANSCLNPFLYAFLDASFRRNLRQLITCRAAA
EP2 modulator: modulates human prostaglandin E2 receptor EP2 signaling; EP2-expressing cells, cAMP HTRF FRET, PGE2 co-stimulation; induction, % at 25 µM; 260,000 compounds, 0.83% hits;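 active = compounds whose cAMP rise, as percent of the full-agonist control response, exceeds 60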;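 note: rat C6 glioma line stably carrying human EP2 under a CMV promoter; the protocol text gives 20 µM as final concentration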
GPR7 antag cf: human GPR7 antagonism, confirmation assay | shares compounds with GPR7 antag | GPR7-expressing cells, calcium fluorescence antagonist mode | inhibition, % at 4.4 µM | 2,400 compounds, 52% hits | AID 1952; in the data active = inhibition above about 24%;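 note: stimulated with the GPR7 agonist NPW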
MCHR1 antag: MCHR1 (human) antagonism in GPR7 counter-screen. shares compounds with GPR7 antag. inhibition, % at 4.4 µM. MCHR1-expressing cells, fluorescence antagonist assay. 2,400 compounds, 62% hits; in the data active = inhibition above about 22%
OX1R Ca confirm: OX1R (human) antagonism, confirmed; shares compounds with OX1R antag-2; CHO/OX1R cells, orexin A calcium Fluo-8 fluorescence; inhibition, % at 5 µM; 1,100 compounds, 38% hits; AID 492963; in the data active = inhibition above about 29%
CHO Ca counter: signal in parental CHO cells, OX1R antagonist counter-screen. parental CHO-K1, ATP-induced calcium, Fluo-8 fluorescence. inhibition, % at 5.6 µM. 1,100 compounds, 9.3% hits. shares compounds with OX1R antag-2;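 active = inhibition above a per-plate limit, the mean inhibition of that plate's test compounds plus 3 SD, cut at about 25% in these data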
OX1R HTRF conf: confirmation of human orexin 1 receptor antagonists, HTRF format. shares compounds with OX1R antag-1. OX1R-expressing cells, HTRF antagonist assay. inhibition, % at 6.6 µM. 1,800 compounds, 49% hits; in the data active = inhibition above about 55%;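 note: CHO cells expressing OX1R stimulated with orexin A at about EC80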
CHO-K1 HTRF: counter-screen: parental CHO-K1 HTRF response. shares compounds with OX1R antag-1. inhibition, % at 6.6 µM. AID 493232. parental CHO-K1 cells, HTRF counterscreen. 1,800 compounds, 48% hits; in the data active = inhibition above about 17%
Hits are given with their value; 0 = inactive; - = no result given.

SMILES	PGE2 EP2 inh	CHO parental Ca	OX1R antag-1	OX1R antag-2	GPR7 antag	EP2 modulator	GPR7 antag cf	MCHR1 antag	OX1R Ca confirm	CHO Ca counter	others
COc1cc(OC)c(/C=N/NC(=O)COc2cccc3cccnc23)c(OC)c1	0	0	0	0	0	0	-	-	-	-
C=CCCCOc1ccc(C(=O)O)cc1	0	0	0	0	0	0	-	-	-	-
CN(c1ccccc1)S(=O)(=O)c1ccc(C(=O)NCCc2ccc(F)cc2)cc1	-	0	0	0	27	-	0	0	-	-
CN(C)CCCNC(=O)c1ccc(-c2nc(-c3ccc(Cl)cc3)cs2)cc1	0	0	0	0	41	0	91	92	-	-
Cc1ccc(S(=O)(=O)N(C)C)cc1NC(=O)c1ccc(OC(F)(F)F)cc1	0	0	0	0	0	0	-	-	-	-
COc1ccc(/C=C/CN2CCN(CC(C)C)C(CCO)C2)cc1 (stereo unspecified)	0	0	0	0	0	0	-	-	-	-
Cc1cccc(N2CCN(C(=O)c3ccc(CS(=O)Cc4cccc(Cl)c4)o3)CC2)c1C (stereo unspecified)	-	0	0	0	42	-	0	31	0	0
CN(C)C(=O)c1cc2cc([N+](=O)[O-])ccc2s1	0	0	120	0	26	0	0	0	-	-	OX1R HTRF conf=0;CHO-K1 HTRF=33
CN1CCS/C1=C/C=C1\SC(=S)N(CC(=O)O)C1=O	0	0	104	0	0	0	-	-	0	0	OX1R HTRF conf=64;CHO-K1 HTRF=103
Fc1ccc(-c2cc(C(F)(F)C(F)F)[nH]n2)cc1	0	0	0	0	42	0	64	63	37	0
Cc1ccc(S(=O)(=O)N2CCCC2C(=O)Nn2cnnc2)cc1 (stereo unspecified)	0	0	0	0	0	0	-	-	-	-
COc1ccc(NC(=O)CCc2nnc3ccc(N4CCN(c5cccc(OC)c5)CC4)nn23)cc1	-	0	0	0	25	-	0	33	-	-
COc1cccc(Oc2ccc(S(=O)(=O)N3CCCC3)cc2[N+](=O)[O-])c1	-	0	0	0	31	-	0	0	-	-
N#CCC(CNc1ncc(C(F)(F)F)cc1Cl)OC(=O)c1c(F)cccc1F (stereo unspecified)	0	0	0	0	0	-	-	-	0	0
Cn1ncc(Br)c1C(=O)N/N=C/c1cccc(OC2CSC2)c1	0	0	0	0	0	0	-	-	-	-
Cc1ccc(C)c(NC(=O)C2CCCN(S(=O)(=O)c3c(C)nn(C)c3C)C2)c1 (stereo unspecified)	-	0	0	0	0	-	-	-	-	-
CCN(CC)CCNC(=O)CCc1c(C)nc2c(c(C)nn2-c2ccc(C)cc2)c1C	-	-	-	-	-	-	-	0	-	-
Nc1c(C(=O)O)ccc2c1C(=O)c1ccccc1C2=O	0	0	107	0	23	0	0	0	-	-	OX1R HTRF conf=0;CHO-K1 HTRF=29
CN(c1ccccc1)S(=O)(=O)c1ccc(NC(=O)c2nc(S(C)(=O)=O)ncc2Cl)cc1	-	0	0	0	92	-	91	102	-	-
CCOC(=O)c1cc2[nH]c3ccccc3c2[n+](-c2ccc([N+](=O)[O-])cc2)c1C	0	0	114	0	23	0	0	0	-	-	OX1R HTRF conf=0;CHO-K1 HTRF=75
CCCN(CC(=O)Nc1cccc(Br)c1)CC(=O)Nc1ccc(F)c(F)c1F	0	0	0	0	22.5	0	30.9	46.9	-	-
CCN(Cc1ccccc1)C(=O)c1ccc(C)c(S(=O)(=O)N2CCCCC2)c1	-	0	0	0	-	-	-	-	-	-
Cc1ccc(C2CC(C(F)F)n3ncc(C(=O)Nc4c(C)nn(Cc5c(F)cccc5Cl)c4C)c3N2)cc1 (stereo unspecified)	0	0	0	0	24.3	0	55.6	26.6	-	-
COC(=O)c1ccc(C)c(NC(=O)CN(c2cc(OC)ccc2OC)S(C)(=O)=O)c1	0	0	0	0	0	0	-	-	-	-
CCOc1ccc(NC2=C(Cl)C(=O)N(Cc3ccccc3)C2=O)cc1	0	0	0	51	74	0	99	64	0	0
SMILES	PGE2 EP2 inh	CHO parental Ca	OX1R antag-1	OX1R antag-2	GPR7 antag	EP2 modulator	GPR7 antag cf	MCHR1 antag	OX1R Ca confirm	CHO Ca counter	others
COc1ccccc1NC(=S)NCc1cccnc1	0	0	0	0	0	0	-	-	-	-
O=c1c(/C=N/O)coc2ccc3ccccc3c12	0	0	0	0	27.2	0	0	0	-	-
COc1ccccc1CNS(=O)(=O)c1ccc2c(c1)CC(C)N2C(=O)C1CC1 (stereo unspecified)	-	0	0	0	0	-	-	-	-	-
COC(=O)c1cc2ccccn2c2c(C(=O)OC)c(C(=O)OC)cc1-2	41	0	94	0	31	0	0	22	-	-	OX1R HTRF conf=0;CHO-K1 HTRF=25
COc1ccc(OCc2n(CC(=O)OC3CC(C)CCC3C(C)C)c3ccccc3[n+]2C)cc1 (stereo unspecified)	0	0	0	40	71	0	62	84	47	0
COc1ccc(S(=O)(=O)N2CCN(c3c(C)cccc3C)CC2)cc1C	0	-	-	-	-	0	-	-	-	-
O=C(CSC(=S)N1CCOCC1)Nc1ncc2c(n1)CCCC2=O	0	0	0	0	0	0	-	-	-	-
CC1Cc2ccccc2N1C(=O)C1CCN(S(=O)(=O)c2cccs2)CC1 (stereo unspecified)	0	0	0	0	0	0	-	-	-	-
N=c1c2c(-c3ccccc3)c(-c3ccccc3)n(Cc3ccco3)c2ncn1Cc1ccccc1	0	0	0	59	24	0	58	92	43	0
O=C(NCc1ccco1)/C(=C\c1ccc(F)cc1)NC(=O)c1ccco1	-	0	0	0	29	-	0	0	-	-
CC1CCCC(NC(=S)Nc2ccc(SC(F)F)cc2)C1C (stereo unspecified)	0	47.6	0	60.0	44.6	0	32.1	53.9	-	-
CN(CC(=O)O)c1ccc(C(F)(F)F)cc1[N+](=O)[O-]	0	-	-	-	0	0	-	-	-	-
CCOc1ccccc1NC(=O)c1cc(S(=O)(=O)NCc2ccco2)ccc1F	-	0	0	40	24	-	0	0	0	0
O=C(c1ccco1)N1CCN(S(=O)(=O)c2ccc(S(=O)(=O)NC3CCCCC3)cc2)CC1	0	0	0	0	-	0	-	0	-	-
CCN(CC(=O)NCc1ccc(F)cc1)Cc1nc2cc(Cl)ccc2c(=O)[nH]1	0	0	0	0	0	0	-	-	-	-
